# From PubChem BioAssay AID488828 (Molecular Libraries Program, Specialized Chemistry Center, …, 2010)
# The source made the active and inactive calls.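 How the source made its calls: active means IC50 at or below 10 µM; inactive means the rest.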
# Molecular target: Transitional endoplasmic reticulum ATPase (Homo sapiens) (UniProt P55072)
# Experiment: p97 ATPase inhibitors, SAR follow-up, biochemical, hit optimization round 2 (AID 488828)
# Settings: purified p97 ATPase, Kinase-Glo ATP luminescence
# Procedure, shortened: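 Assay system: human p97 ATPase; Reagent: ATP, 500 µM stock; Medium: Tris buffer pH 7.4 with MgCl2 and EDTA; Incubation: 10 min room-temperature enzyme–compound preincubation, 30 min 37 °C ATP reaction; Signal: Kinase-Glo Plus luminescence of residual ATP.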
# Sequence of Transitional endoplasmic reticulum ATPase (Homo sapiens) (P55072 whole entry, looked up): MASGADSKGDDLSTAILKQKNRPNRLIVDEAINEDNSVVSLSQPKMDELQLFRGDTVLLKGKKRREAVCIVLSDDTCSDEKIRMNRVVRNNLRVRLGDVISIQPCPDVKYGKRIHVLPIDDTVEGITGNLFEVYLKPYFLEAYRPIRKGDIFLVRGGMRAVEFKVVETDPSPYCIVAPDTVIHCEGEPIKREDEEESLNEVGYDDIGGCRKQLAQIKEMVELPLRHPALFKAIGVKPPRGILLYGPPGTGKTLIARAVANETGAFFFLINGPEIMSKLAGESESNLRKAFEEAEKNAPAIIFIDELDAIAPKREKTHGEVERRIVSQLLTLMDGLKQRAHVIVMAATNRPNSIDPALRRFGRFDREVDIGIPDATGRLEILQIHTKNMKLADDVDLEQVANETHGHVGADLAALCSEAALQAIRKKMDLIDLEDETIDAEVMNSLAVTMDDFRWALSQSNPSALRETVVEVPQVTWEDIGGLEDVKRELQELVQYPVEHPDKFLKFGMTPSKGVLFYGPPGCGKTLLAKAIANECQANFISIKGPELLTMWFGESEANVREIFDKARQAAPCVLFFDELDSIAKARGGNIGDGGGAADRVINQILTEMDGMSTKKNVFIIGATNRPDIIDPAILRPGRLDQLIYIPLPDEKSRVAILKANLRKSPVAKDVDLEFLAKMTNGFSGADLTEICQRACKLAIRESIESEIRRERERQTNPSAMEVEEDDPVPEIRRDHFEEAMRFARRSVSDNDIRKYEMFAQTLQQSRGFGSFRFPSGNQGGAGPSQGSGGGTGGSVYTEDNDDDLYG
SMILES,IC50,inhibition (at 30 µM (top of the series))
COc1ccc(C)cc1NC(=O)c1[nH]c(C)c(C(C)=O)c1C,> 30 µM (inactive),–
O=C(NCc1ccco1)c1cc(S(=O)(=O)N2CCOCC2)ccc1Cl,> 30 µM (inactive),–
CC(C)Sc1oc(-c2ccco2)nc1S(=O)(=O)c1ccc(F)cc1,3 µM,–
CCN(CC)c1ccc2cc(-c3nc4ccccc4[nH]3)c(=O)oc2c1,1.4 µM,–
Brc1ccc2c(NCc3ccccc3)nc(NCc3ccccc3)nc2c1,inactive,–
COc1ccc(Nc2nc(Nc3ccc(OC)cc3)c3ccccc3n2)cc1,inactive,–
Fc1cccc2nc(NCc3ccccc3)nc(NCc3ccccc3)c12,1.2 µM,–
Cc1cccc(CNc2nc(Cl)nc3ccccc23)c1,> 30 µM (inactive),–
Fc1ccccc1CNc1nc(Cl)nc2ccccc12,> 30 µM (inactive),–
O=C1C(C=NCC2CCCO2)=C(O)c2ccccc21 (stereo unspecified),> 30 µM (inactive),–
Clc1nc(NCc2cccc(Br)c2)c2ccccc2n1,> 30 µM (inactive),–
Clc1cccc2nc(NCc3ccccc3)nc(NCc3ccccc3)c12,2.2 µM,–
Fc1ccc(CNc2nc(Cl)nc3ccccc23)cc1,> 30 µM (inactive),–
Cc1ccc2c(NCc3ccccc3)nc(NCc3ccccc3)nc2c1,2.2 µM,–
c1ccc(CNc2nc(N3CCOc4ccccc43)nc3ccccc23)cc1,0.6 µM,–
CC(=O)Nc1ccc(NC(=O)c2ccccc2F)cc1,> 30 µM (inactive),–
CC1(C)N(O)CC(c2cccs2)=[N+]1[O-],> 30 µM (inactive),–
COc1ccc2nc(NCc3ccccc3)nc(NCc3ccccc3)c2c1,7.5 µM,–
O=C(C1CCCN(S(=O)(=O)c2cnc[nH]2)C1)N(CCc1ccccc1)Cc1ccccc1 (stereo unspecified),> 30 µM (inactive),–
FC(F)(F)c1ccc2c(NCc3ccccc3)nc(NCc3ccccc3)nc2c1,9.1 µM,–
Brc1cccc2c(NCc3ccccc3)nc(NCc3ccccc3)nc12,3.3 µM,–
COc1ccc(CNc2nc(Cl)nc3ccccc23)cc1,> 30 µM (inactive),–
N#Cc1ccc2c(NCc3ccccc3)nc(NCc3ccccc3)nc2c1,inactive,–

SMILES,IC50,inhibition (at 30 µM (top of the series))
Fc1cccc2c(NCc3ccccc3)nc(NCc3ccccc3)nc12,3.1 µM,–
CCOC(=O)NC(NC(=O)OCC)C(=O)c1ccc(F)cc1,> 30 µM (inactive),–
Fc1cccc(CNc2nc(Cl)nc3ccccc23)c1,> 30 µM (inactive),–
Clc1nc(NCc2ccccc2Br)c2ccccc2n1,> 30 µM (inactive),–
CN1CCN(S(=O)(=O)c2ccc(NC(=O)c3cccc(S(=O)(=O)N4CCCC4)c3)cc2)CC1,> 30 µM (inactive),–
c1ccc(CNc2nc(N3CCc4ccccc43)nc3ccccc23)cc1,2 µM,–
Fc1ccc2c(NCc3ccccc3)nc(NCc3ccccc3)nc2c1,2.6 µM,–
c1ccc(CNc2nc(N3CCCc4ccccc43)nc3ccccc23)cc1,4.4 µM,–
COc1cc2nc(NCc3ccccc3)nc(NCc3ccccc3)c2cc1OC,4.4 µM,–
Clc1nc(NCc2ccc(Br)cc2)c2ccccc2n1,> 30 µM (inactive),–
Fc1ccccc1-c1nc(NCc2ccccc2)c2ccccc2n1,1.1 µM,–
Clc1ccc(CNc2nc(Cl)nc3ccccc23)cc1,> 30 µM (inactive),–
Fc1ccc2nc(NCc3ccccc3)nc(NCc3ccccc3)c2c1,4.7 µM,–
CC(C)n1c2ccccc2c2nnc(SCC(=O)OCN3C(=O)c4ccccc4C3=O)nc21,> 30 µM (inactive),–
c1ccc(CNc2nc(N3CCNc4ccccc43)nc3ccccc23)cc1,0.4 µM,–
CC(C)(C)NC(=O)Nc1ccc2nccnc2c1,> 30 µM (inactive),–
Clc1cccc(CNc2nc(Cl)nc3ccccc23)c1,> 30 µM (inactive),–
O=S(=O)(NC1CCCCC1)c1ccc(Br)cc1,> 30 µM (inactive),–
Clc1nc(NCc2ccccc2Cl)c2ccccc2n1,> 30 µM (inactive),–
COc1cccc(CNc2nc(Cl)nc3ccccc23)c1,> 30 µM (inactive),–
Cc1ccc(C2=[N+]([O-])C3(CCCCC/C3=N\O)N(O)C2(C)C)o1 (stereo unspecified),> 30 µM (inactive),–
Cc1ccc(CNc2nc(Cl)nc3ccccc23)cc1,> 30 µM (inactive),–

# Now from value to compound:
IC50,inhibition (at 30 µM (top of the series)),SMILES
> 30 µM (inactive),–,Cc1ccccc1CNc1nc(Cl)nc2ccccc12
1 µM,–,COc1cccc(CNc2nc(Nc3cccc(Cl)c3)nc3ccccc23)c1
–,inactive,Clc1ccc(Nc2nc(Nc3cccc(Cl)c3)nc3ccccc23)cc1
0.8 µM,–,Cc1ccc(Cl)cc1Nc1nc(NCc2ccccc2)c2ccccc2n1
3.7 µM,–,Clc1cccc(Nc2nc(NCc3cccc(Br)c3)c3ccccc3n2)c1
5 µM,–,Clc1cccc(CNc2nc(Nc3cccc(Cl)c3)nc3ccccc23)c1
1.7 µM,–,COc1c(F)cccc1Nc1nc(NCc2ccccc2)c2ccccc2n1
2.8 µM,–,Clc1ccc(CNc2nc(Nc3cccc(Cl)c3)nc3ccccc23)cc1
0.7 µM,–,Cc1c(Cl)cccc1Nc1nc(NCc2ccccc2)c2ccccc2n1
2.3 µM,–,Cc1cccc(CNc2nc(Nc3cccc(Cl)c3)nc3ccccc23)c1
7.4 µM,–,Clc1cccc(Nc2nc(NCc3ccc(Br)cc3)c3ccccc3n2)c1
0.9 µM,–,Cc1c(F)cccc1Nc1nc(NCc2ccccc2)c2ccccc2n1
1.6 µM,–,COc1ccccc1CNc1nc(Nc2cccc(Cl)c2)nc2ccccc12
4 µM,–,Clc1cccc(Nc2nc(NCc3ccccc3Br)c3ccccc3n2)c1
5.2 µM,–,O=[N+]([O-])c1cccc(Nc2nc(NCc3ccccc3)c3ccccc3n2)c1
0.9 µM,–,COc1ccc(Nc2nc(NCc3ccccc3)c3ccccc3n2)cc1F
0.9 µM,–,COc1c(Cl)cccc1Nc1nc(NCc2ccccc2)c2ccccc2n1
5.7 µM,–,COc1ccc2c(NCc3ccccc3)nc(NCc3ccccc3)nc2c1

IC50,inhibition (at 30 µM (top of the series)),SMILES
0.9 µM,–,Cc1ccc(Nc2nc(NCc3ccccc3)c3ccccc3n2)cc1F
4.7 µM,–,Clc1cccc(Nc2nc(NCc3ccccc3Cl)c3ccccc3n2)c1
1.1 µM,–,COc1ccc(Cl)cc1Nc1nc(NCc2ccccc2)c2ccccc2n1
5.2 µM,–,Ic1cccc(Nc2nc(NCc3ccccc3)c3ccccc3n2)c1
0.7 µM,–,Cc1cc(F)cc(Nc2nc(NCc3ccccc3)c3ccccc3n2)c1
2.3 µM,–,COc1ccc(CNc2nc(Nc3cccc(Cl)c3)nc3ccccc23)cc1
0.8 µM,–,Cc1ccc(F)cc1Nc1nc(NCc2ccccc2)c2ccccc2n1
6.7 µM,–,COc1ccc(F)cc1Nc1nc(NCc2ccccc2)c2ccccc2n1
1.4 µM,–,Cc1ccc(CNc2nc(Nc3cccc(Cl)c3)nc3ccccc23)cc1
4.2 µM,–,Cc1ccccc1CNc1nc(Nc2cccc(Cl)c2)nc2ccccc12
1.8 µM,–,Fc1ccccc1CNc1nc(Nc2cccc(Cl)c2)nc2ccccc12
1.2 µM,–,Fc1cccc(CNc2nc(Nc3cccc(Cl)c3)nc3ccccc23)c1
2.6 µM,–,c1ccc(Nc2nc(Nc3ccccc3)c3ccccc3n2)cc1
> 30 µM (inactive),–,COc1ccccc1CNc1nc(Cl)nc2ccccc12
0.6 µM,–,COc1cccc2c(NCc3ccccc3)nc(NCc3ccccc3)nc12
1.6 µM,–,Clc1ccc2nc(NCc3ccccc3)nc(NCc3ccccc3)c2c1
1.5 µM,–,Fc1ccc(CNc2nc(Nc3cccc(Cl)c3)nc3ccccc23)cc1
5.5 µM,–,Clc1ccc2c(NCc3ccccc3)nc(NCc3ccccc3)nc2c1
